Article PMC3338887 (Journal of Natural Products, 2012)
“Also recorded” adds a separate entry of the source.

Key:
C. albicans DAY185 = assay: C. albicans growth inhibition / cell viability; assay type: cell-based, Candida albicans; conditions: for MIC: Candida albicans, DAY185, 48 h, read-out: MIC of growth inhibition
[1] = test system: C. albicans DAY185 hyphae formation; assay: Hyphae formation assay; assay type: cell-based, Candida albicans; conditions: for network of hyphal growth versus vehicle control: 50 μM, 6 h incubation, Figure 3; for germ tube and hyphae formation by 6 h: 6 h post inoculation; for germ tube and hyphae formation by 6 h / hyphae at 24 h: versus vehicle-treated cells; for hyphae at 24 h: 24 h post inoculation; for C. albicans hyphae formation / hyphal morphogenesis: phase contrast microscopy
Procedure, shortened: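 DAY185 grown overnight in BHI at 37 °C, pelleted, washed and resuspended in PBS pH 7.4. Seeded at 1×10^6 cells/well for 1 h at 37 °C, then washed twice with PBS to remove non-adherent cells. RPMI 1640 with 2% glucose plus test compound (50 μM), farnesol (50 μM) or DMSO vehicle (1% by vol.) added. Incubated at 37 °C; phase-contrast microscopy (×200) at 2.5, 6 and 24 h.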

[2] = test system: C. albicans DAY185 biofilm formation; assay: Biofilm time of addition assay; assay type: cell-based, Candida albicans; conditions: conclusion from the time-of-addition study
MIA PaCa-2 cells = assay: Mammalian cell cytotoxicity assay; assay type: cell-based, human; conditions: MIA PaCa-2 cell line, 24 h, MTT
[3] = Stability in organic solvents; assay type: physicochemical; conditions: MeOH and varying H2O-MeOH mixtures, CHCl3, CH2Cl2, EtOAc
[4] = several organic solvents; cited from earlier work

CC1(C)C=Cc2c(ccc3c2[N+]([O-])=C2C(C)(C)[C@@H]4C[C@]56CCCN5C(=O)[C@]4(NC6=O)[C@H]4N5C(=O)[C@@]67CCCN6C(=O)[C@@]56[C@H](c5c([nH]c8c9c(ccc58)OC(C)(C)C=C9)C(C)(C)[C@@H]6C7)[C@]234)O1 [Compound 1, waikialoid A]
MIC (C. albicans DAY185): > 200 µM
network of hyphal growth versus vehicle control [1]: significantly reduced or absent from nearly all cells
germ tube and hyphae formation by 6 h [1]: did not form germ tubes or hyphae by 6 h
hyphae at 24 h [1]: severely truncated hyphae
C. albicans hyphae formation / hyphal morphogenesis [1]: inhibited C. albicans hyphal morphogenesis; also recorded: inhibited C. albicans hyphae formation in a dose dependent manner
effect on preformed biofilms [2]: ineffective at disrupting preformed biofilms; also recorded: likely not effective at inhibiting or disrupting preformed biofilms
not toxic to mammalian (human) cells at concentrations up to (MIA PaCa-2 cells): > 200 µM
stability in solvents [3]: very stable for days

CC1(C)C=Cc2c(ccc3c2NC(=O)[C@@]32C[C@@]34NC(=O)[C@]5(CCCN5C3=O)C[C@H]4C2(C)C)O1 [Compound 2, notoamide B]
MIC (C. albicans DAY185): > 200 µM

CC1(C)C=Cc2c(ccc3c2NC(=O)[C@@]32[C@H](O)[C@@]34NC(=O)[C@]5(CCCN5C3=O)C[C@H]4C2(C)C)O1 [Compound 3, sclerotiamide]
MIC (C. albicans DAY185): > 200 µM

CC1(C)C=Cc2c(ccc3c4c([nH]c23)C(C)(C)[C@@H]2C[C@]35CCCN3C(=O)[C@]2(NC5=O)[C@H]4O)O1 [Compound 5, notoamide R]
MIC (C. albicans DAY185): > 200 µM

CC1(C)C=Cc2c(ccc3c4c([nH]c23)C(C)(C)[C@@H]2C[C@]35CCCN3C(=O)[C@@]2(C4)NC5=O)O1 [Compound 6, stephacidin A]
MIC (C. albicans DAY185): > 200 µM

CC1(C)C=Cc2c(ccc3c2[N+]([O-])=C2C3=C[C@@]34NC(=O)[C@]5(CCCN5C3=O)C[C@H]4C2(C)C)O1 [Compound 7, CJ-17665]
MIC (C. albicans DAY185): > 200 µM

CC1(C)C=Cc2c(ccc3c2[N+]([O-])=C2C(C)(C)[C@@H]4C[C@]56CCCN5C(=O)[C@]4(NC6=O)[C@H]4N5C(=O)[C@@]67CCCN6C(=O)[C@@]56[C@@H]([C@]234)[C@]2(O)C(=[N+]([O-])c3c2ccc2c3C=CC(C)(C)O2)C(C)(C)[C@@H]6C7)O1 [Compound 14, waikialoid B]
MIC (C. albicans DAY185): > 200 µM

C/C=C/C=C/C=C/[C@H]1C[C@@H](O)CC(=O)[C@@H]1C [Compound 15, waikialide A]
MIC (C. albicans DAY185): > 200 µM
network of hyphal growth versus vehicle control [1]: significantly reduced or absent from nearly all cells
germ tube and hyphae formation by 6 h [1]: did not form germ tubes or hyphae by 6 h
hyphae at 24 h [1]: severely truncated hyphae
C. albicans hyphae formation / hyphal morphogenesis [1]: inhibited C. albicans hyphae formation in a dose dependent manner

C/C=C/C=C/C=C/[C@H]1C[C@@H](O)C[C@@H](O)[C@@H]1C [Compound 16, waikialide B]
MIC (C. albicans DAY185): > 200 µM

CC1(C)C=Cc2c(ccc3c2[N+]([O-])=C2C(C)(C)[C@@H]4CC56CCCN5C(=O)[C@]4(NC6=O)[C@H]4N5C(=O)[C@@]67CCCN6C(=O)[C@@]56[C@H](c5c(n(O)c8c9c(ccc58)OC(C)(C)C=C9)C(C)(C)[C@@H]6C7)[C@]234)O1 [Compound 17, stephacidin B]
stability in organic solvents [4]: degrade in several organic solvents

CC(C)=CCC/C(C)=C/CC/C(C)=C/CO [farnesol, reference compound]
MIC (C. albicans DAY185): > 200 µM
effect on C. albicans cell survival (C. albicans DAY185; positive control): did not impede cell survival
network of hyphal growth versus vehicle control [1]: significantly reduced or absent from nearly all cells
